{"source": "ChEMBL document CHEMBL1126317", "about": "“2-(aminoalkyl)-5-nitropyrazolo[3,4,5-kl]acridines, a new class of anticancer agents” (1992)", "key": {"L1210": {"test_system": "L1210", "test": "In vitro antitumor activity against L1210 leukemia cell line.", "type": "functional", "settings": "Mus musculus, read-out: ID50 (the source's name)"}, "Mus musculus [1]": {"test_system": "Mus musculus", "test": "In vivo antitumor activity of the compound(ip, 3.12 mg/kg for 5 days) against CD2F1 mice implanted intraperitoneally with P388 leukemia cells.", "type": "functional", "settings": "route intraperitoneal"}, "Mus musculus [2]": {"test_system": "Mus musculus", "test": "In vivo antitumor activity of the compound(ip, 12.5 mg/kg for 5 days) against CD2F1 mice implanted intraperitoneally with P388 leukemia cells.", "type": "functional", "settings": "route intraperitoneal"}, "Mus musculus [3]": {"test_system": "Mus musculus", "test": "In vivo antitumor activity of the compound(ip, 25 mg/kg for 5 days) against CD2F1 mice implanted intraperitoneally with P388 leukemia cells.", "type": "functional", "settings": "route intraperitoneal"}, "[4]": {"test": "Ratio of the ID50's showing antitumor activity against HCT-8 and L1210 leukemia cell lines", "type": "functional", "method_in_brief": "(§1)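 Ratio taken as ID50 in HCT-8 cells divided by ID50 in L1210 cells, both ID50s expressed as molar concentrations.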"}, "HCT-8": {"test_system": "HCT-8", "test": "In vitro antitumor activity against HCT-8 colon cancer cell line.", "type": "functional", "settings": "Homo sapiens, read-out: ID50 (the source's name)"}, "Mus musculus [5]": {"test_system": "Mus musculus", "test": "In vivo antitumor activity of the compound(ip, 50 mg/kg for 5 days) against CD2F1 mice implanted intraperitoneally with P388 leukemia cells; Day 30 survivors=3/6", "type": "functional", "settings": "route intraperitoneal"}, "Mus musculus [6]": {"test_system": "Mus musculus", "test": "In vivo antitumor activity of the compound(ip, 25 mg/kg for 5 days) against CD2F1 mice implanted intraperitoneally with P388 leukemia cells; Day 30 survivors=1/6", "type": "functional", "settings": "route intraperitoneal"}, "Mus musculus [7]": {"test_system": "Mus musculus", "test": "In vivo antitumor activity of the compound(ip, 50 mg/kg for 5 days) against CD2F1 mice implanted intraperitoneally with P388 leukemia cells.", "type": "functional", "settings": "route intraperitoneal"}, "Mus musculus [8]": {"test_system": "Mus musculus", "test": "In vivo antitumor activity of the compound(ip, 25 mg/kg for 5 days) against CD2F1 mice implanted intraperitoneally with P388 leukemia cells; Day 30 survivors=2/6", "type": "functional", "settings": "route intraperitoneal"}, "[9]": {"test": "Ratio of the ID50's showing antitumor activity against HCT-8 and L1210 leukemia cell lines.", "type": "functional", "method_in_brief": "as §1"}, "Mus musculus [10]": {"test_system": "Mus musculus", "test": "In vivo antitumor activity of the compound(ip, 3.12 mg/kg for 5 days) against CD2F1 mice implanted intraperitoneally with P388 leukemia cells; Day 30 survivors=3/6", "type": "functional", "settings": "route intraperitoneal"}, "Mus musculus [11]": {"test_system": "Mus musculus", "test": "In vivo antitumor activity of the compound(ip, 3.12 mg/kg for 5 days) against CD2F1 mice implanted intraperitoneally with P388 leukemia cells; Day 30 survivors=2/6", "type": "functional", "settings": "route intraperitoneal"}, "Mus musculus [12]": {"test_system": "Mus musculus", "test": "In vivo antitumor activity of the compound(ip, 3.13 mg/kg for 5 days) against CD2F1 mice implanted intraperitoneally with P388 leukemia cells.", "type": "functional", "settings": "route intraperitoneal"}, "Mus musculus [13]": {"test_system": "Mus musculus", "test": "In vivo antitumor activity of the compound(ip, 50 mg/kg for 5 days) against CD2F1 mice implanted intraperitoneally with P388 leukemia cells; Day 30 survivors=1/6", "type": "functional", "settings": "route intraperitoneal"}, "Mus musculus [14]": {"test_system": "Mus musculus", "test": "In vivo antitumor activity of the compound(ip, 100 mg/kg for 5 days) against CD2F1 mice implanted intraperitoneally with P388 leukemia cells.", "type": "functional", "settings": "route intraperitoneal"}, "Mus musculus [15]": {"test_system": "Mus musculus", "test": "In vivo antitumor activity of the compound(ip, 25 mg/kg for 5 days) against CD2F1 mice implanted intraperitoneally with P388 leukemia cells; Day 30 survivors=1/6", "settings": "route intraperitoneal"}, "Mus musculus [16]": {"test_system": "Mus musculus", "test": "In vivo antitumor activity of the compound(ip, 25 mg/kg for 5 days) against CD2F1 mice implanted intraperitoneally with P388 leukemia cells.", "settings": "route intraperitoneal"}}, "data": [{"smiles": "COc1cc(OC)c2c(c1)-c1nn(CCN(C)C)c3ccc([N+](=O)[O-])c(c13)N2", "values": [{"measurement": "IC50", "setting": "L1210", "value": 210, "unit": "nM"}]}, {"smiles": "CS(=O)(=O)O.O=[N+]([O-])c1ccc2c3c(nn2CCN2CCCC2)-c2cc(O)ccc2Nc13", "values": [{"measurement": "IC50", "setting": "L1210", "value": 3, "unit": "nM"}, {"measurement": "T/C", "setting": "Mus musculus [1]", "value": 250, "unit": "%"}]}, {"smiles": "CCOc1ccc2c(c1)-c1nn(CCCN(C)C)c3ccc([N+](=O)[O-])c(c13)N2.CS(=O)(=O)O", "values": [{"measurement": "IC50", "setting": "L1210", "value": 220, "unit": "nM"}, {"measurement": "T/C", "setting": "Mus musculus [2]", "value": 236, "unit": "%"}]}, {"smiles": "CCN(CC)CCN1Nc2c3cc(OC)ccc3nc3c([N+](=O)[O-])ccc1c23.CS(=O)(=O)O", "values": [{"measurement": "IC50", "setting": "L1210", "value": 470, "unit": "nM"}, {"measurement": "T/C", "setting": "Mus musculus [3]", "value": 242, "unit": "%"}, {"measurement": "Ratio", "setting": "[4]", "value": 0.26}, {"measurement": "IC50", "setting": "HCT-8", "value": 120, "unit": "nM"}]}, {"smiles": "COc1ccc2c(c1)-c1nn(CCN(C)C)c3ccc([N+](=O)[O-])c(c13)N2.CS(=O)(=O)O", "values": [{"measurement": "IC50", "setting": "L1210", "value": 400, "unit": "nM"}, {"measurement": "Activity", "setting": "Mus musculus [5]", "value": 3}]}, {"smiles": "CCN(CC)CCN1Nc2c3cc(N(C)C)ccc3nc3c([N+](=O)[O-])ccc1c23.CS(=O)(=O)O", "values": [{"measurement": "IC50", "setting": "L1210", "value": 900, "unit": "nM"}, {"measurement": "T/C", "setting": "Mus musculus [3]", "value": 178, "unit": "%"}, {"measurement": "Activity", "setting": "Mus musculus [6]", "value": 1}]}, {"smiles": "CCN(CC)CCN1Nc2c3cc(O)c(Cl)cc3nc3c([N+](=O)[O-])ccc1c23.CS(=O)(=O)O", "values": [{"measurement": "IC50", "setting": "L1210", "value": 150, "unit": "nM"}, {"measurement": "T/C", "setting": "Mus musculus [7]", "value": 125, "unit": "%"}]}, {"smiles": "CCN(CC)CCN1Nc2c3ccc(O)cc3nc3c([N+](=O)[O-])ccc1c23.CS(=O)(=O)O", "values": [{"measurement": "IC50", "setting": "L1210", "value": 83, "unit": "nM"}, {"measurement": "T/C", "setting": "Mus musculus [3]", "value": 130, "unit": "%"}]}, {"smiles": "COc1ccc2c(c1)-c1nn(CCCN(C)C)c3ccc([N+](=O)[O-])c(c13)N2.CS(=O)(=O)O", "values": [{"measurement": "Activity", "setting": "Mus musculus [8]", "value": 2}, {"measurement": "Ratio", "setting": "[9]", "value": 0.33}]}, {"smiles": "CN(C)CCCN1Nc2c3cc(O)ccc3nc3c([N+](=O)[O-])ccc1c23.CS(=O)(=O)O", "values": [{"measurement": "IC50", "setting": "L1210", "value": 1.8, "unit": "nM"}, {"measurement": "T/C", "setting": "Mus musculus [1]", "value": 270, "unit": "%"}, {"measurement": "Ratio", "setting": "[9]", "value": 6.7}, {"measurement": "IC50", "setting": "HCT-8", "value": 12, "unit": "nM"}, {"measurement": "Activity", "setting": "Mus musculus [10]", "value": 3}]}, {"smiles": "CCN(CC)CCN1Nc2c3cc(OCc4ccccc4)ccc3nc3c([N+](=O)[O-])ccc1c23.CS(=O)(=O)O", "values": [{"measurement": "IC50", "setting": "L1210", "value": 27, "unit": "nM"}, {"measurement": "T/C", "setting": "Mus musculus [7]", "value": 200, "unit": "%"}]}, {"smiles": "CCN(CC)CCN1Nc2c3ccc(OCc4ccccc4)cc3nc3c([N+](=O)[O-])ccc1c23.CS(=O)(=O)O", "values": [{"measurement": "IC50", "setting": "L1210", "value": 180, "unit": "nM"}, {"measurement": "T/C", "setting": "Mus musculus [2]", "value": 87, "unit": "%"}]}, {"smiles": "Cl.O=[N+]([O-])c1ccc2c3c(c4ccccc4nc13)NN2CCNCCO", "values": [{"measurement": "IC50", "setting": "L1210", "value": 220, "unit": "nM"}, {"measurement": "T/C", "setting": "Mus musculus [3]", "value": 235, "unit": "%"}]}, {"smiles": "CN(C)CCN1Nc2c3cc(O)ccc3nc3c([N+](=O)[O-])ccc1c23.CS(=O)(=O)O", "values": [{"measurement": "IC50", "setting": "L1210", "value": 2.7, "unit": "nM"}, {"measurement": "T/C", "setting": "Mus musculus [1]", "value": 228, "unit": "%"}, {"measurement": "Activity", "setting": "Mus musculus [11]", "value": 2}]}, {"smiles": "CCOC(=O)Oc1ccc2c(c1)-c1nn(CCN(CC)CC)c3ccc([N+](=O)[O-])c(c13)N2.CS(=O)(=O)O", "values": [{"measurement": "T/C", "setting": "Mus musculus [12]", "value": 243, "unit": "%"}]}, {"smiles": "CCNCCN1Nc2c3cc(OC)ccc3nc3c([N+](=O)[O-])ccc1c23.CS(=O)(=O)O", "values": [{"measurement": "IC50", "setting": "L1210", "value": 210, "unit": "nM"}, {"measurement": "Activity", "setting": "Mus musculus [13]", "value": 1}, {"measurement": "Ratio", "setting": "[9]", "value": 0.57}, {"measurement": "T/C", "setting": "Mus musculus [7]", "value": 240, "unit": "%"}, {"measurement": "IC50", "setting": "HCT-8", "value": 120, "unit": "nM"}]}, {"smiles": "CCN(CC)CCN1Nc2c3cc(C)ccc3nc3c([N+](=O)[O-])ccc1c23.CS(=O)(=O)O", "values": [{"measurement": "IC50", "setting": "L1210", "value": 860, "unit": "nM"}, {"measurement": "T/C", "setting": "Mus musculus [14]", "value": 136, "unit": "%"}]}, {"smiles": "COc1ccc2c(c1)-c1nn(CCN3CCCC3)c3ccc([N+](=O)[O-])c(c13)N2.CS(=O)(=O)O", "values": [{"measurement": "IC50", "setting": "L1210", "value": 160, "unit": "nM"}, {"measurement": "T/C", "setting": "Mus musculus [3]", "value": 211, "unit": "%"}]}, {"smiles": "C=CCOc1ccc2nc3c([N+](=O)[O-])ccc4c3c(c2c1)NN4CCCN(C)C.CS(=O)(=O)O", "values": [{"measurement": "IC50", "setting": "L1210", "value": 2200, "unit": "nM"}, {"measurement": "T/C", "setting": "Mus musculus [2]", "value": 221, "unit": "%"}]}, {"smiles": "CCN(CC)CCN1Nc2c3cccc(OC)c3nc3c([N+](=O)[O-])ccc1c23.CS(=O)(=O)O", "values": [{"measurement": "IC50", "setting": "L1210", "value": 640, "unit": "nM"}, {"measurement": "T/C", "setting": "Mus musculus [14]", "value": 111, "unit": "%"}]}, {"smiles": "Cc1ccc2c(c1)-c1nn(CCNCCO)c3ccc([N+](=O)[O-])c(c13)N2.Cl", "values": [{"measurement": "T/C", "setting": "Mus musculus [7]", "value": 115, "unit": "%"}]}, {"smiles": "C=CCOc1ccc2nc3c([N+](=O)[O-])ccc4c3c(c2c1)NN4CCN(CC)CC.CS(=O)(=O)O", "values": [{"measurement": "IC50", "setting": "L1210", "value": 580, "unit": "nM"}, {"measurement": "Activity", "setting": "Mus musculus [15]", "value": 1}, {"measurement": "T/C", "setting": "Mus musculus [16]", "value": 258, "unit": "%"}]}, {"smiles": "COc1ccc2c(c1)-c1nn(CCNCCO)c3ccc([N+](=O)[O-])c(c13)N2", "values": [{"measurement": "IC50", "setting": "L1210", "value": 450, "unit": "nM"}]}, {"smiles": "CC(=O)Oc1ccc2nc3c([N+](=O)[O-])ccc4c3c(c2c1)NN4CCN(C)C.CS(=O)(=O)O", "values": [{"measurement": "IC50", "setting": "L1210", "value": 1.2, "unit": "nM"}, {"measurement": "T/C", "setting": "Mus musculus [1]", "value": 265, "unit": "%"}, {"measurement": "Activity", "setting": "Mus musculus [10]", "value": 3}]}, {"smiles": "CCN(CC)CCCN1Nc2c3cc(OC)ccc3nc3c([N+](=O)[O-])ccc1c23.CS(=O)(=O)O", "values": [{"measurement": "IC50", "setting": "L1210", "value": 1300, "unit": "nM"}, {"measurement": "T/C", "setting": "Mus musculus [3]", "value": 210, "unit": "%"}]}]}
